Measured values: article PMC8341804 (RSC Chemical Biology, 2021)

Key:
PC-3 cells [1] = experiment: Peptide uptake assay; assay type: cell-based; conditions: 5 μM FAM-labeled peptide, 4 h, fixed cells, fluorescence microscopy
How it was run: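 PC-3 cells were incubated with 5 μM 5(6)-carboxyfluorescein-labeled test compound for four hours, then imaged by fluorescence microscopy to assess intracellular distribution.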

PC-3 cells [2] = experiment: PMA induced cytoskeletal remodeling assay; assay type: cell-based; conditions: PC-3, serum starved 24 h, 5 μM peptide 4 h, 500 nM PMA 45 min
PKC = PKC substrate phosphorylation assay; assay type: cell-based; conditions: serum starved PC-3, 1, 2.5, 5 μM peptide 4 h, PMA 5 min; n = 3
How it was run: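 Serum-starved PC-3 cells were exposed to the test compound (1, 2.5 or 5 μM) or DMSO vehicle for 4 h. A catalytic PKC inhibitor reference was given at 500 nM for 90 min. Cells were then stimulated with 500 nM PMA for 5 min, harvested and analysed by western blot for PKC substrate phosphorylation; n = 3.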

[3] = target: Protein kinase C alpha type (Homo sapiens, UniProt P17252); experiment: Proteomic mass spectrometry of biotin-streptavidin pulldown; assay type: binding; conditions: 5 µM biotin labeled peptide, A549 lysate, LC-MS/MS
How it was run: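 Cell lysates were incubated for four hours with 5 μM biotin-labeled test compound or the corresponding scrambled control, with DMSO-treated lysate as negative control. Streptavidin–agarose beads were used for pulldown, and the eluates were analysed by mass spectrometry.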

Row | Substance | cellular uptake / cell permeability (PC-3 cells [1]) | cell morphology after PMA stimulation (phase contrast) (PC-3 cells [2]) | phosphorylated PKC substrates (anti-PKC p-Serine substrate western blot) (PKC) | Present in pulldown: Protein kinase C alpha type (PRKCA) [3]
1 | (5/6 FAM) - β-Ala - KAS(Nle)LCFKRRK*AAK*LK (sidechain bridge or staple) [CSTAD5] | considerable permeation | predominantly maintained a flat, elongated morphology | dose dependent reduction | present
2 | (5/6 FAM) - β-Ala - KAS(Nle)LCFKRRKK*AKA*K (sidechain bridge or staple) [CSTAD6] | considerable permeation | predominantly maintained a flat, elongated morphology | dose dependent reduction | 
